Experimental data as given in ChEMBL document CHEMBL4699390, “Chromone and donepezil hybrids as new multipotent cholinesterase and monoamine oxidase inhibitors for the potential treatment of Alzheimer''s disease” (RSC Med Chem, 2020).
The source made the active and inactive calls. The calls are words filed in the database; no cut-off is given here.

Assays:
Cholinesterase = Cholinesterase (Equus caballus, UniProt P81908); assay: Inhibition of equine serum BuChE using butyrylthiocholine iodide as substrate preincubated with enzyme for 6 mins followed by substrate addition and measured for 180 secs by Ellman's method
Chain of Cholinesterase (P81908 whole entry): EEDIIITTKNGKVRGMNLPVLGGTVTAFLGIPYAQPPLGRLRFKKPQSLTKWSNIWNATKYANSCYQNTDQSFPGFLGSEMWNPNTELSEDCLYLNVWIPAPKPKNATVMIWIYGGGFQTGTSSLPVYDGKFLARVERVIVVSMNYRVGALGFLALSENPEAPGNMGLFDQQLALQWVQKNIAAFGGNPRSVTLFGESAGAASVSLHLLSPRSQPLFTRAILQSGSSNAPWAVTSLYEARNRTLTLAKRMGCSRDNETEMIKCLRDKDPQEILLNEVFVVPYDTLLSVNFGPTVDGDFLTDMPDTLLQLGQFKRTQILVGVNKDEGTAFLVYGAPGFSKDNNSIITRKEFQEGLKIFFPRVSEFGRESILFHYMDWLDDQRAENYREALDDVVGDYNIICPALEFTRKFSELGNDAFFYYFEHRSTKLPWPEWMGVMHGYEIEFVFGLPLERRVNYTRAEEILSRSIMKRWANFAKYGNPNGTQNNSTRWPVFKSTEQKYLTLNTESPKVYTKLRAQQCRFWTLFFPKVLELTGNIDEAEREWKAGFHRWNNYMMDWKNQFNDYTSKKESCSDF
Outline: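 Ellman assay. Enzyme at 0.12 U/mL in 50 mM Tris-HCl pH 8.0 with 0.1% w/v BSA, plus 1.5 mM DTNB, preincubated with compound (0.001-100 μM, diluted from DMSO stock into Tris buffer with MgCl₂/NaCl) at 37 °C for 6 min. Then 15 mM butyrylthiocholine iodide was added, and absorbance at 405 nm was read at 0, 60, 120 and 180 s. IC50 from nonlinear regression of log concentration-response curves; at least three experiments in triplicate.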

in vitro = conditions: PAMPA
[1] = target: T1, Amine oxidase [flavin-containing] A (Homo sapiens, UniProt P21397); assay: Inhibition of recombinant human MAO- A using p-tyramine as substrate preincubated with enzyme for 15 mins followed incubation with substrate for 20 mins by Amplex red reagent based fluorescence based analysis
T1 sequence (P21397 whole entry): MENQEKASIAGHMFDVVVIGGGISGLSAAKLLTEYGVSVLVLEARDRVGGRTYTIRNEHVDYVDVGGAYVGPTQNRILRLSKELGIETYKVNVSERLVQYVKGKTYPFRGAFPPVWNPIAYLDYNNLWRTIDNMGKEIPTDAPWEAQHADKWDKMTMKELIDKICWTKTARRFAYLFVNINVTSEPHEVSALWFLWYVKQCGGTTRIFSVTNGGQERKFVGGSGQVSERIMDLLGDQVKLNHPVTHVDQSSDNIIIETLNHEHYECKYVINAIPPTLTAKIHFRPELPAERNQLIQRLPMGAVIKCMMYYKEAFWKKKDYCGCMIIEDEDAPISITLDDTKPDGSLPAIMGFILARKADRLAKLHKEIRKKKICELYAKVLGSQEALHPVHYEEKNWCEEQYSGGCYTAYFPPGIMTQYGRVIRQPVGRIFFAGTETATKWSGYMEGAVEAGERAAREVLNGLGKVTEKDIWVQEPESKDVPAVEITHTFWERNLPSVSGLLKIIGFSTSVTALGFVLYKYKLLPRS

[2] = Selectivity index, ratio of IC50 for equine serum BuChE to IC50 for electric eel AChE by Ellman's method
Acetylcholinesterase = Acetylcholinesterase (Electrophorus electricus, UniProt O42275); assay: Inhibition of electric eel AChE using acetylthiocholine iodide as substrate preincubated with enzyme for 6 mins followed by substrate addition and measured for 180 secs by Ellman's method
Chain of Acetylcholinesterase (O42275 whole entry): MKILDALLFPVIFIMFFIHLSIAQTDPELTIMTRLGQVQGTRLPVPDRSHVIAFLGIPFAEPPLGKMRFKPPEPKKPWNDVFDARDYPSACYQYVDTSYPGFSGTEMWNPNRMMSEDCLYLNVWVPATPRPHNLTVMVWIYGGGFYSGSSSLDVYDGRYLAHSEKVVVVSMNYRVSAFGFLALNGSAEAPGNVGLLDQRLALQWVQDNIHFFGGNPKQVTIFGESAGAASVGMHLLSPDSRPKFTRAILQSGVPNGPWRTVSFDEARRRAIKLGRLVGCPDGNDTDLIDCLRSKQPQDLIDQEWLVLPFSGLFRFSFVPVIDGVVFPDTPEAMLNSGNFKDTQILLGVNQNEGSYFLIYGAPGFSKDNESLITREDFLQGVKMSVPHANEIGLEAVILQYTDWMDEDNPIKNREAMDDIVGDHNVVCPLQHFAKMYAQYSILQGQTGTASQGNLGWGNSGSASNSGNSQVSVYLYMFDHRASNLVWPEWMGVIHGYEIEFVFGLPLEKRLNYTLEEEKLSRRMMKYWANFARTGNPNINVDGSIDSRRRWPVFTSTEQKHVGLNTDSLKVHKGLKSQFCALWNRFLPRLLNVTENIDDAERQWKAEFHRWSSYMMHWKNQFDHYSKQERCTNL

Homo sapiens = species: Homo sapiens; assay: Selectivity for recombinant human MAO-B over recombinant human MAO-A
[3] = target: T2, Amine oxidase [flavin-containing] B (Homo sapiens, UniProt P27338)
T2 sequence (P27338 whole entry): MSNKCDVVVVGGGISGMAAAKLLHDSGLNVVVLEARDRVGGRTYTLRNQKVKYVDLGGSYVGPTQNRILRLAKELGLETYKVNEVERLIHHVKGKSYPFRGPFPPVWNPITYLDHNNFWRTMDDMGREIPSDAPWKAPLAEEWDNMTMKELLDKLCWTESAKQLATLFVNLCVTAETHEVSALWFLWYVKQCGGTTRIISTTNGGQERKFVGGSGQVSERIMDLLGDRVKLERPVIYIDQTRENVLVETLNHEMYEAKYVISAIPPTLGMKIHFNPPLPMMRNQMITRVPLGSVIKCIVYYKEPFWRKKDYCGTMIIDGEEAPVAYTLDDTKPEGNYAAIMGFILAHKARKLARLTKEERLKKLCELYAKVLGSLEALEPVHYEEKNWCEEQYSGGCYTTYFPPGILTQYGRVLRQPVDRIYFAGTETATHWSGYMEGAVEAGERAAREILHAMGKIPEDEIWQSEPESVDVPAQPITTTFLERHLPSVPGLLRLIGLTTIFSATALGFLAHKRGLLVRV

PC-12 = assay: Cytotoxicity against rat PC12 cells assessed as cell viability at 1 to 50 uM measured after 24 hrs by MTT assay; format: cell-based; conditions: pc-12, 24 h, dose 1-50 µM
Outline: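 PC12 cells were grown at 37 °C, 5% CO₂ in DMEM with 10% bovine calf serum and penicillin/streptomycin, then seeded at 10,000 cells/well. At the required confluence they were switched to serum-free medium with compound for 24 h. Viability was read by MTT (4 h at 37 °C), with formazan dissolved in DMSO.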

[4] = target: T1, Amine oxidase [flavin-containing] A; assay: Inhibition of recombinant human MAO- A using p-tyramine as substrate at 100 uM preincubated with enzyme for 15 mins followed incubation with substrate for 20 mins by Amplex red reagent based fluorescence based analysis relative to control; conditions: time 35 min
Outline: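 Human MAO-A (1.1 µg protein, activity set to oxidize 165 pmol p-tyramine/min) was preincubated with compound in 0.05 M potassium phosphate pH 7.4 at 37 °C for 15 min in the dark. The reaction was started with 2 mM p-tyramine, 2 U/mL HRP and 200 µM Amplex Red for 20 min at 37 °C. Fluorescence was read at ex 545/em 590 nm, and inhibition was calculated against the uninhibited control after background subtraction.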

[5] = target: Cholinesterase (Equus caballus) (UniProt P81908); assay: Competitive inhibition of equine serum BuChE […] using varying concentrations of butyrylthiocholine iodide as substrate at 2.6 to 10.5 uM by Lineweaver-burk plot analysis; conditions: dose microM 2.6-10.5
Chain of Cholinesterase (Equus caballus) (P81908 whole entry): as the sequence (P81908 whole entry) above

[6] = target: T2, Amine oxidase [flavin-containing] B; assay: Competitive inhibition of recombinant human MAO-B using varying concentration of p-tyramine as substrate at 0.13 to 0.54 uM by Lineweaver-burk plot analysis; conditions: dose 0.13-0.54 µM
Outline: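 Preincubation-free kinetic run with human MAO-B: initial oxidation rates of p-tyramine measured at six substrate concentrations without inhibitor and with three inhibitor concentrations (0.54, 0.27, 0.13 μM). Activity was read by the Amplex Red/horseradish peroxidase fluorescence method. Plots were fitted by weighted least-squares analysis, assuming the variance of v is a constant percentage of v.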

[7] = target: Acetylcholinesterase (Electrophorus electricus) (UniProt O42275); assay: Mixed-type inhibition of electric eel AChE using varying concentration of acetylthiocholine iodide as substrate at 0.185 to 0.74 uM by Lineweaver-burk plot analysis; conditions: dose microM 0.185-0.74
Chain of Acetylcholinesterase (Electrophorus electricus) (O42275 24-633 limits assumed): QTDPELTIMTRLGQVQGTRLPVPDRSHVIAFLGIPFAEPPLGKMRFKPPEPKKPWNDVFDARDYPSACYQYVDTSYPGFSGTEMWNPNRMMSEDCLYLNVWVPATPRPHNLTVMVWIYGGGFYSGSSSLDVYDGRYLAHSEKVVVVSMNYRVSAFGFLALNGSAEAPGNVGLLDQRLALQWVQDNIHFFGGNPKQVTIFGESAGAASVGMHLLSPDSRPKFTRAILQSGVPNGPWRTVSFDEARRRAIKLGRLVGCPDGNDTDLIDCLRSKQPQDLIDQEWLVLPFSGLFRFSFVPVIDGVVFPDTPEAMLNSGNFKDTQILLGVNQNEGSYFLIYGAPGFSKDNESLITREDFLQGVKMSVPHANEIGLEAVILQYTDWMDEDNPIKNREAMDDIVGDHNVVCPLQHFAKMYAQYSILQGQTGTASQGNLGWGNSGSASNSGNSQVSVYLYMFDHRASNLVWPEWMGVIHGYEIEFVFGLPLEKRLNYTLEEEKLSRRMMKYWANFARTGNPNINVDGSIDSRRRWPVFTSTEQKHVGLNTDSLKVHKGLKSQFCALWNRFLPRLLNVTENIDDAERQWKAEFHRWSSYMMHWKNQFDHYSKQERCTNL

Structure (SMILES) | IC50 (Cholinesterase) | Papp at 16 h (in vitro) | IC50 [1] | Ratio IC50 [2] | IC50 (Acetylcholinesterase) | Selectivity ratio (Homo sapiens) | IC50 [3] | Activity (PC-12) | inhibition at 100 µM [4] | inhibition [5] | inhibition (INH) [6] | inhibition [7]
O=C(NC1CCN(Cc2ccccc2)CC1)c1coc2ccc(OCc3ccccc3)cc2c1=O | 12.4 µM | 4.6 ×10⁻⁶ cm/s | 11.6 µM | 6.7 | 1.85 µM | 211 | 0.035 µM | Non-Toxic |  |  |  | 
COc1ccc2c(=O)c(C(=O)NCCC3CCN(Cc4ccccc4)CC3)coc2c1 | 0.52 µM |  |  | 3.7 | 0.145 µM | > 3.2 | 30.9 µM |  | 32.4% |  |  | 
O=C(NCCC1CCN(Cc2ccccc2)CC1)c1coc2ccccc2c1=O | 0.6 µM |  |  | 8.7 | 0.069 µM | < 2.8 | 35.3 µM |  | 68.6% |  |  | 
COc1ccc2occ(C(=O)NCCC3CCN(Cc4ccccc4)CC3)c(=O)c2c1 | 0.45 µM | 16.7 ×10⁻⁶ cm/s |  | 13.7 | 0.033 µM | < 8.9 | 11.2 µM | Non-Toxic | 72.4% |  |  | 
O=C(NCCC1CCN(Cc2ccccc2)CC1)c1coc2cc(Br)ccc2c1=O | 1.24 µM |  |  | 11.9 | 0.154 µM | > 3.4 | 29.5 µM |  | 30.3% |  |  | 
Cc1ccc2occ(C(=O)NCCC3CCN(Cc4ccccc4)CC3)c(=O)c2c1 | 0.91 µM |  |  | 8.3 | 0.11 µM | > 1.9 | 52.5 µM |  | 30.6% |  |  | 
O=C(NCCC1CCN(Cc2ccccc2)CC1)c1coc2ccc(Br)cc2c1=O | 1.17 µM |  |  | 11.3 | 0.104 µM | > 3.8 | 26.1 µM |  | 48.2% |  |  | 
COc1ccc2c(=O)c(C(=O)NC3CCN(Cc4ccccc4)CC3)coc2c1 | 9.78 µM |  |  | 6.2 | 1.58 µM | > 3.5 | 28.6 µM |  | 37.4% |  |  | 
O=C(NC1CCN(Cc2ccccc2)CC1)c1coc2cc(Br)ccc2c1=O | 18.2 µM |  |  | 1.2 | 9.23 µM | > 5.1 | 19.7 µM |  | 31.6% |  |  | 
O=C(NCCC1CCN(Cc2ccccc2)CC1)c1cc(=O)c2ccccc2o1 | 1.54 µM |  |  | 4.9 | 0.31 µM | > 4.9 | 20 µM |  | 29.5% |  |  | 
O=C(NC1CCN(Cc2ccccc2)CC1)c1coc2ccccc2c1=O | 18.7 µM | 15.6 ×10⁻⁶ cm/s |  | 6.3 | 2.96 µM | < 5.6 | 17.7 µM |  | 63.8% |  |  | 
O=C(NC1CCN(Cc2ccccc2)CC1)c1coc2ccc(Br)cc2c1=O | 9.45 µM |  |  | 6.1 | 1.57 µM | > 4.4 | 22.8 µM |  | 35.5% |  |  | 
COc1ccc2occ(C(=O)NC3CCN(Cc4ccccc4)CC3)c(=O)c2c1 | 24.4 µM |  |  | 2.4 | 10.1 µM | > 2.1 | 46.3 µM |  | 7.5% |  |  | 
O=C(NC1CCN(Cc2ccccc2)CC1)c1cc(=O)c2ccccc2o1 | 27.9 µM |  |  | 7.6 | 5.69 µM | > 3.1 | 33.3 µM |  | 29.7% |  |  | 
Cc1ccc2occ(C(=O)NC3CCN(Cc4ccccc4)CC3)c(=O)c2c1 | 15.3 µM |  |  | 8.8 | 1.74 µM | > 5.1 | 19.5 µM |  | 48.1% |  |  | 
O=C(NCCC1CCN(Cc2ccccc2)CC1)c1coc2ccc(OCc3ccccc3)cc2c1=O | 5.24 µM | 5.4 ×10⁻⁶ cm/s | 67.2 µM | 14.2 | 0.37 µM | 247 | 0.272 µM | Non-Toxic |  | Active | Active | Active
